Experimental findings from ChEMBL document CHEMBL1155931, “Sulfur-substituted naphthalimides as photoactivatable anticancer agents: DNA interaction, fluorescence imaging, and phototoxic effects in cultured tumor cells” (Bioorg Med Chem, 2008) are described below.

Test [1] concerns MCF7. Description: Antiproliferative activity against human MCF7 cells after 24 hrs of drug exposure followed by irradiation at 366 nanometer for 20 mins and subsequent incubation of 72 hrs in drug free media. The class given is functional, cell-based. The conditions noted are these: MCF7, light or radiation study. In outline:
(§1)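 Cells grown in MEM with 10% FCS at 37 °C, 5% CO2. Seeded for 48 h (HT-29) or 72 h (MCF-7) before drug. Graded concentrations were tested in six replicates. Continuous runs lasted 72 h (HT-29) or 96 h (MCF-7). Short runs used 24 h drug, then drug-free medium, optionally irradiated 20 min at 366 nm (4 W lamp, 5 cm). Biomass read by crystal violet. IC50 is the mean of ≥2 independent experiments.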

Test [2] concerns DNA. The test can be described thus: Binding affinity to calf thymus DNA assessed as change in melting temperature at concentration of 0.1 [compound]/[DNA]. The following applies: Bos taurus. The class given is nucleic-acid assay. In outline:
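CT DNA at 200 µM nucleotide with compound at 20 µM in 10 mM phosphate buffer, pH 7.2, 1% DMSO. Melting followed at 260 nm in 1 °C steps. Tm taken as the midpoint from first-derivative curves. ΔTm accurate within ±1 °C.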

Test [3] has as its system MCF7. Description: Antiproliferative activity against human MCF7 cells after 96 hrs by crystal violet staining. The conditions noted are these: MCF7, 96 h. Format: functional, cell-based. Summed up: as §1
Test [4] deals with MCF7. The test can be described thus: Antiproliferative activity against human MCF7 cells after 24 hrs of drug exposure followed by 72 hrs incubation in drug free media. The class given is functional, cell-based. Summed up:
as §1

Test [5] has as its system Escherichia coli. The test can be described thus: Induction of photocleave of Escherichia coli pBR322 DNA after irradiation for 2 hrs at 265 nanometer. The following applies: in the assay text read “365 nanometer” for “265 nanometer”. Summed up:
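pBR322 supercoiled plasmid (0.25 µg) in Tris–HCl pH 7.5 with compound at 50 µM (DMSO stock). Irradiated 2 h at 365 nm (8 W, 10 cm). Run on 1% agarose, ethidium bromide stain. Nicked/linear DNA quantified as percentage of total, mean of two experiments.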

The subject of test [6] is HT-29. Description: Antiproliferative activity against human HT29 cells after 24 hrs of drug exposure followed by 48 hrs incubation in drug free media. The class given is functional, cell-based. Summed up:
as §1

Test [7] concerns HT-29. Description: Antiproliferative activity against human HT29 cells after 24 hrs of drug exposure followed by irradiation at 366 nanometer for 20 mins and subsequent incubation of 48 hrs in drug free media. Format: functional, cell-based. The conditions noted are these: HT-29, light or radiation study. In outline: as §1
Test [8] deals with HeLa. Description: Reduction of topoisomerase 2alpha protein level in human HeLa cells by Western blotting. The class given is functional, cell-based. In general terms: Immunoblotting shows a protein as a band on a membrane.
Test [9] concerns HT-29. The test can be described thus: Antiproliferative activity against human HT29 cells after 72 hrs by crystal violet staining. Format: functional, cell-based. The conditions noted are these: HT-29, 72 h. Summed up:
as §1

Test [10] deals with DNA. Description: Binding affinity to calf thymus DNA assessed as decrease in helical B conformation at 245 nanometer wavelength by circular dichroism. The class given is nucleic-acid assay. The conditions noted are these: Bos taurus. In outline: (§2)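 CD spectra of CT DNA (200 µM nucleotide) after 60 min incubation with 20 µM compound. Recorded after equilibration, when ellipticity no longer changed. DNA concentration set by ε260 = 6600 M^-1 cm^-1.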

For test [11], the system named is DNA. Description: Binding affinity to calf thymus DNA assessed as increase in base stacking at 275 nanometer wavelength by circular dichroism. Format: nucleic-acid assay. The following applies: Bos taurus. In outline: as §2
Background: Circular dichroism is the unequal absorption of left and right circularly polarised light.

The source made the active and inactive calls. No cut-off for these calls is given here.

One may read the IC50 as the concentration at which inhibition is half-maximal. As a reminder, the ΔTm is the change in melting temperature against a reference sample.

Turning to `CCSc1ccc2c3c(cccc13)C(=O)N(CCS)C2=O`, the IC50 in test [1], in test [3], in test [4], in test [6] and in [7] was above 50 µM in each case. Also, the ΔTm in test [2] stood at 2 °C. Also, the result in test [5] was Active.

Turning to `CCSc1ccc2c3c(cccc13)C(=O)N(CCN(C)C)C2=O`, the IC50 is 4.3 µM in test [1]; 4.4 µM in test [3]; 4.5 µM in test [4]; 1.9 µM in test [9]; 2.2 µM in test [6]; 2.5 µM in test [7]. The ΔTm in test [2] was determined as 8 °C. The outcome in test [5], in test [8], in [10] and in test [11] was Active.

`CN(C)CCN1C(=O)c2cccc3cccc(c23)C1=O`: the IC50 in [1] came out at 11.3 µM; in test [3], 4.5 µM; in [4], 11.6 µM; in test [9] it was 3.5 µM; in [6], 7.2 µM; in [7] it was 5.3 µM. In addition, the ΔTm in test [2] is 6 °C. The result in test [5] and in test [8] was Active.

Turning to `CN(C)CCN1C(=O)c2cccc3c(SCc4ccccc4)ccc(c23)C1=O`, the IC50 in test [1] came to 1.7 µM; in test [3], 3.4 µM; in [4], 6.7 µM; in test [9], 4.1 µM; in [6], 4.8 µM; in test [7], 1.3 µM. Moreover, the ΔTm in test [2] amounted to 7 °C. In addition, the result in [5], in test [10] and in test [11] was Active. Also, in [8], the outcome was inactive.

`CN(C)CCN1C(=O)c2cccc3c(Sc4ccccc4N)ccc(c23)C1=O`: the IC50 in test [1] was found to be 4.9 µM; in test [3], 2.6 µM; in [4] it was 4.8 µM; in test [9], 2.9 µM; in [6], 2.8 µM; in test [7] it was 2.8 µM. Also, the ΔTm in test [2] amounted to 9 °C. In addition, the outcome in [5], in test [8] and in [10] was Active.

In the case of `CCCCSc1ccc2c3c(cccc13)C(=O)N(CCN(C)C)C2=O`, the IC50 in test [1] came out at 4 µM; in test [3] it was 2.6 µM; in [4], 5.7 µM; in test [9] it was 4.6 µM; in test [6], 4.3 µM; in test [7], 3 µM. The ΔTm in test [2] came out at 8 °C. Moreover, the result in test [5], in test [10] and in test [11] was Active. In test [8], the result was inactive.

Consider `CN(C)CCN1C(=O)c2cccc3c2c(cc2c4ccccc4sc32)C1=O`, for which the IC50 in test [1] came out at 0.18 µM; in test [3] it was 0.2 µM; in [4], 0.17 µM; in test [9], 0.62 µM; in test [6] it was 0.23 µM; in test [7] it was 0.21 µM. The result in test [8] was Active.

For the compound `CN(C)CCN1C(=O)c2cccc3c(Sc4nc5ccccc5s4)ccc(c23)C1=O`, the IC50 was determined as 2.4 µM in test [1]; 2.7 µM in [3]; 7.3 µM in test [4]; 4.4 µM in test [9]; 5.5 µM in test [6]; 1.8 µM in test [7]. Moreover, the ΔTm in test [2] stood at 3 °C. In addition, the result in test [5] and in [8] was Active.
